In the library only some 1.7% were active in any assay of this set; here they are far more common.
JMJD2C inh – blocks human GASC-1 demethylase activity; inhibition, % at 2.35 µM; 0.069% of 330,000 active; Q9H3R0; GST-JMJD2C(1-420) H3K9me3 demethylation, DELFIA europium;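 active means more than half of a compound's replicate wells show inhibition beyond 50%, single wells judged on their own value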;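 further: signal counts dimethyl H3K9 product captured on neutravidin plate; 0% = median of DMSO wells and 100% = 0.3 times that DMSO median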
T cell modulator – modulates CD8 T cell binding to vesicles; 0.068% of 330,000 active; response (vesicle binding), % at 7 µM; AID 2052; 2C CD8+ T cell-vesicle binding, flow cytometry; stronger effect = lower value;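 active means response, share of CD8 T cells binding vesicles, and their 90th percentile fluorescence all below set limits, cut at about 80% in these data, passing the limit was not always enough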;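 further: values below 100% mean blocked vesicle binding to the CD8+ T cells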
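Material: 2C TCR transgenic mouse naive CD8+ T cells, MACS-purified. Also added: QL9-charged Drosophila Ld/ICAM-1/B7-1 vesicles. Timing: binding 1.5 h at 37 °C. Measured by: high-throughput flow cytometry with anti-B7-1 and anti-CD8 staining. Read-out: percent CD8+ FL2 mean versus row control. Controls: Unloaded micro-vesicles (low), QL9 vesicles with 0.7% DMSO (high).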
PP5 inh – inhibitors of human protein phosphatase 5 (PP5). purified PP5c, OMFP substrate fluorescence. inhibition, % at 6.7 µM. 0.18% of 320,000 active. AID 1987;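 active means inhibition above the campaign's mean inhibition across all tested compounds plus 3 SD, cut at about 9.5% in these data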;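 further: 0% = DMSO only and 100% = 100 µM cantharidin control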
PP1 counter – blocks human PP1-alpha phosphatase, a PP5 counter-screen | 0.9% of 320,000 active | purified PP1alpha, OMFP fluorescence | inhibition, % at 6.7 µM | AID 2235;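 active means inhibition above the mean inhibition of all tested compounds plus 3 SD, computed separately for each screening campaign, cut at about 15% in these data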
Target sequence (P62136 whole entry, looked up): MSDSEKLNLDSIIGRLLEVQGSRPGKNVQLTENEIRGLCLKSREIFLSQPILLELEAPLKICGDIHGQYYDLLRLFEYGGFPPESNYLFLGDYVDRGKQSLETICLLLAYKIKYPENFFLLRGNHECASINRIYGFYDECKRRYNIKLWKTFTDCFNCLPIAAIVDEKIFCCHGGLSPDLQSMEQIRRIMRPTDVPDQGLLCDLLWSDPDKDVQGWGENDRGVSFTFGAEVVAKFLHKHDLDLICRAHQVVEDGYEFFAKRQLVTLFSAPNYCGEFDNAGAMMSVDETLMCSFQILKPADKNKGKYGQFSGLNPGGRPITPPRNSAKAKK
HTR2A ag – mouse HTR2A agonism via beta-arrestin recruitment; CHO-K1 mHTR2A beta-arrestin complementation, luminescence; percent of 30 µM serotonin response; activation, % at 7.6 µM; 0.66% of 360,000 active; AID 624169;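 active means activation above a run cutoff, the mean activation of all tested compounds plus 3 SD, cut at about 14% in these data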;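 further: 0% = plate median of compound wells and 100% = 30 µM serotonin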
OPRM1 ag – OPRM1 agonism in mouse HTR2A counterscreen; shares compounds with HTR2A ag; U2OS OPRM1 beta-arrestin PathHunter, luminescence; DMSO 0%, DAMGO 9.3 µM 100%; activation, % at 9.3 µM; 5.3% of 2,300 active;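 active means mean activation above the mean of DMSO-only wells plus 3 SD, cut at about 0.5% in these data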
HTR2A ag conf – confirmation of mouse HTR2A serotonin receptor agonists. activation, % at 7.6 µM. shares compounds with HTR2A ag. CHO-K1 PathHunter beta-arrestin recruitment, luminescence; DMSO 0%, 30 µM serotonin 100%. 19% of 2,300 active;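 active means mean activation across triplicates above the hit threshold derived in the original primary screen, cut at about 15% in these data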
Numbers without * were called inactive.

Results for CC(NC(=O)Nc1ccc(F)cc1)c1ccc2c(c1)OCO2 (configuration not stated) ?
JMJD2C inh: 8.9; T cell modulator: 222.3; PP5 inh: 1.6; PP1 counter: -2.2; HTR2A ag: -3.5

How did COc1ccccc1CC(=O)NNC(=O)c1cccs1 do in these assays?
JMJD2C inh: -10.0; T cell modulator: 300.7; PP5 inh: 1.0; PP1 counter: -2.5; HTR2A ag: 14.6*; OPRM1 ag: -0.7; HTR2A ag conf: -0.8

Results for CC1(C(=O)NS(=O)(=O)c2ccc(Cl)cc2)CCN1C(=O)C1(c2ccc(Cl)cc2)CC1 (configuration not stated) ?
HTR2A ag: 14.9*; OPRM1 ag: -0.6; HTR2A ag conf: -0.9

What do the screens show for `O=C1[C@H]2[C@@H](c3ccccc3)N[C@]3(CCCN(Cc4ccc(F)cc4)C3=O)[C@H]2C(=O)N1Cc1ccccc1`?
HTR2A ag: 0.1

Results for CCOc1ccccc1C1C(C(=O)Nc2ccccc2OC)=C(C)Nc2nc(CCCO)nn21 (configuration not stated) ?
JMJD2C inh: -12.9; T cell modulator: inactive; PP5 inh: 2.0; PP1 counter: 1.7; HTR2A ag: 29.6*; OPRM1 ag: -0.5; HTR2A ag conf: -3.5

What do the screens show for `Cc1nnc(SCC(=O)c2ccc([N+](=O)[O-])cc2)s1`?
JMJD2C inh: 2.4; T cell modulator: 311.7; PP5 inh: -1.2; PP1 counter: 1.4; HTR2A ag: 15.4*; OPRM1 ag: 0.5*; HTR2A ag conf: -1.9

How did O=C(CC1C(=O)NCCN1Cc1ccccc1C(F)(F)F)NCCN1CCOCC1 (configuration not stated) do in these assays?
JMJD2C inh: 7.8; T cell modulator: 249.1; PP5 inh: 2.9; PP1 counter: -1.1; HTR2A ag: 3.0

What do the screens show for `CCOc1ccc(CCNC(=O)c2cccc(NC3=NC4CS(=O)(=O)CC4S3)c2)cc1OCC` (configuration not stated)?
JMJD2C inh: -6.3; T cell modulator: inactive; PP5 inh: 3.8; PP1 counter: 0.4; HTR2A ag: -2.3

What do the screens show for `COc1ccccc1/C=N/NC(=O)c1cccc(OC(F)(F)C(F)F)c1`?
JMJD2C inh: -0.1; T cell modulator: 337.2; PP5 inh: 3.6; PP1 counter: -1.9; HTR2A ag: -0.1

Results for O=C1C(Cl)=C(N2CCCCCC2)C(=O)N1c1ccccc1Cl ?
JMJD2C inh: 2.6; T cell modulator: 454.8; PP5 inh: 2.6; PP1 counter: 0.2; HTR2A ag: -2.9

How did CCCn1c(=O)c2c(nc3n2CCCN3CCc2ccc(OC)c(OC)c2)n(C)c1=O do in these assays?
JMJD2C inh: 10.7; T cell modulator: 185.5; PP5 inh: 2.6; PP1 counter: -1.8; HTR2A ag: 7.5

How did COc1ccccc1C(=O)C1CCCN(Cc2ccc3c(c2)OCCO3)C1 (configuration not stated) do in these assays?
JMJD2C inh: 0.1; T cell modulator: 151.7; PP5 inh: 0.7; PP1 counter: -2.0; HTR2A ag: 32.8*; OPRM1 ag: -0.6; HTR2A ag conf: 15.5*

What do the screens show for `COc1cc(/C=C2/S/C(=N/S(=O)(=O)c3ccccc3)NC2=O)c([N+](=O)[O-])cc1OC`?
JMJD2C inh: 10.5; T cell modulator: 307.4; PP5 inh: 2.4; PP1 counter: 9.4; HTR2A ag: 18.3*; OPRM1 ag: -0.7; HTR2A ag conf: -4.6

Results for O=C1N(CN2CCN(c3cccc(Cl)c3)CC2)c2ccccc2C12OCCCO2 ?
JMJD2C inh: -4.2; T cell modulator: 364.6; PP5 inh: 0.9; PP1 counter: -7.2; HTR2A ag: 18.4*; OPRM1 ag: -0.6; HTR2A ag conf: 7.7

What do the screens show for `Cc1ccc[n+](/C(=C\C(=C=[N-])C#N)C(=O)c2ccc(Cl)cc2)c1`?
JMJD2C inh: -15.1; T cell modulator: 521.7; PP5 inh: 0.0; PP1 counter: -3.5; HTR2A ag: 16.8*; OPRM1 ag: -0.5; HTR2A ag conf: -1.5

Results for N#C/C(=C/c1ccc(-c2ccc([N+](=O)[O-])cc2)o1)C(=O)Nc1nc(-c2cccs2)cs1 ?
HTR2A ag: 2.7

Source: PubChem (several laboratories)
